# Rows were chosen to be rich in hits. Some 2.3% of all compounds tested hit in one or more screens of this group.
# OXTR potentiate – human OXTR potentiators, primary screen, fluorescence, CHO-OTR cells, Fluo-8 calcium; Oxytocin receptor (Homo sapiens), P30559; Fluo-8 calcium fluorescence, potentiator mode; 0% = oxytocin EC15, 100% = EC100; activation, % at 3 µM; 0.061% of 320,000 active;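 active = activation above that plate's cutoff, the mean activation of tested compounds plus 3 SD, cut at about 6.6% in these data, passing the limit was not always enough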;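 note: 100% uses oxytocin at 75 nM as the full agonist control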
#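 Replication – single well per compound, singlicate · Assay system – CHO cell line stably expressing human OTR · Timing – 6 min pre-incubation, 100 s read · Measure – normalized max/min fluorescence ratio, % activation · Doses – 3.0 µM, one dose · Detection – Fluo-8 calcium dye fluorescence · Probe or stimulus – oxytocin near EC15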
# OXTR ag – human OXTR agonists, primary screen, fluorescence, CHO-OTR cells, Fluo-8 calcium | Fluo-8 calcium fluorescence; normalized: DMSO 0%, oxytocin 100% | activation, % at 3 µM | 0.32% of 320,000 active | AID 2435, 2010;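 active = activation above the mean of all tested compounds plus 3 SD, cutoff set per screening run, cut at about 20% in these data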;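 note: peak over basal fluorescence ratio from a 100 s FLIPR kinetic read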
# V1R ag counter – agonists of human V1a receptor, primary screen, counter-screen for OXTR agonist project, fluorescence, CHO-V1R cells; Vasopressin V1a receptor (Homo sapiens), P37288; Fluo-8 calcium fluorescence, agonist mode; 0% DMSO, 100% 3 nM vasopressin; AID 2797, 2010; activation, % at 3 µM; 0.25% of 320,000 active;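 active = activation above the mean activation of all tested compounds plus 3 SD, per screening run, cut at about 20% in these data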;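 note: signal is peak over basal fluorescence ratio across a 100 second FLIPR read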
# TAAR1 agonist – human TAAR1 agonists, primary screen, Fluo-8 calcium fluorescence, CHO RD-HGA16 cells; Trace amine-associated receptor 1 (Homo sapiens), Q96RJ0; vehicle wells 0%, saturating PEA agonist 100%; activation, % at 3 µM; 0.99% of 360,000 active; AID 624467, 2012;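 active = activation above the mean activation of all test compounds in the run plus 3 SD, cut at about 38% in these data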
# Target sequence (Q96RJ0 whole entry, looked up): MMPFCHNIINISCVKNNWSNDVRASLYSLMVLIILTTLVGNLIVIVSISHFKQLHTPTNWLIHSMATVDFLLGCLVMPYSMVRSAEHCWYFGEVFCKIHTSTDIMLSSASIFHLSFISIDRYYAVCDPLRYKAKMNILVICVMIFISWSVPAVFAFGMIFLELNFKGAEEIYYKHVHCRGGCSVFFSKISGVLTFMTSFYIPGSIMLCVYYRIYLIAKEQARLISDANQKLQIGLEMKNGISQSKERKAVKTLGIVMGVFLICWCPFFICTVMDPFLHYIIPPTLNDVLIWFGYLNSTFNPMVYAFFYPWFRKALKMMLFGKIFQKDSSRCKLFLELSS
#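 Benchmarks: low control DMSO, high control PEA (EC100); System: CHO RD-HGA16 cells carrying human TAAR1 plus Gα16; Detection: Fluo-8 fluorescence, 5 s baseline then 140 s kinetic read; Schedule: 17-24 h plating, Fluo-8 75 min 37 °C, 30 min RT; Read-out basis: % activation from peak over basal fluorescence ratio, DMSO-to-PEA scaled.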
# TAAR1 antagonist – human TAAR1 antagonists, primary screen, Fluo-8 calcium fluorescence, CHO RD-HGA16 cells; antagonist; inhibition, % at 3 µM; 1.5% of 360,000 active;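 active = inhibition above a per-plate cutoff, the mean inhibition of test compounds on that plate plus 3 SD, cut at about 49% in these data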;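 note: 0% = DMSO plus EC80 beta-PEA response and 100% = DMSO alone without agonist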
#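 Assay system: CHO-derived RD-HGA16 cells stably expressing human TAAR1 plus Gα16. Timing: 140 s kinetic read after compound, 140 s after agonist. Technique: kinetic Fluo-8 calcium fluorescence measurement. Measure: % inhibition of agonist calcium response.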
# * marks the source's active call; other numbers are inactive results; x = no result shown.
SMILES,OXTR potentiate,OXTR ag,V1R ag counter,TAAR1 agonist,TAAR1 antagonist
Cc1cccc(N2C(=O)c3cccc4c(N(C)CCO)ccc(c34)C2=O)c1,-13,53*,38*,x,x
CCOc1cc(N(CC)CC)ccc1/C=C(/C#N)c1nc2ccccc2[nH]1,-24,114*,116*,48*,92*
Cc1ccc(NC(=O)N2CCCC2C(=O)NCC2CCCCC2)cc1 (stereo not drawn),-24,0,-1,4,12
CCN(c1ccccc1)S(=O)(=O)c1ccc(C(=O)N(C)Cc2cccs2)cc1,-5,0,3,11,49*
O=C(CNC(=O)c1ccccn1)N/N=C/c1ccccc1,-6,0,0,40*,4
O=C(COC(=O)c1c2c(nc3ccccc13)CCCC2)Nc1ccc2c(c1)OCO2,-23,-2,-1,8,54*
Fc1ccc(-n2cc(-c3ccccc3)c3c(NN4CCOCC4)ncnc32)cc1,-6,6,3,8,18
CN(C)c1ccc(/C=C/c2nc3ccccc3c(=O)n2-c2ccc(C(=O)O)cc2)cc1,-26,77*,82*,33,39
CCCCCc1c(-c2ccccc2OC)ncn1CCc1ccccc1OC,x,x,x,36,51*
COc1ccc2ccccc2c1/C=N/NC(=O)c1nnn(-c2nonc2N)c1C(C)C,-10,1,4,7,55*
CCOC(=O)[C@]12CCCC=C1N(Cc1ccc(Cl)cc1Cl)C(=O)[C@H](CC(=O)NCCc1ccccc1OC)C2,x,x,x,40*,19
O=C(C(=O)N(Cc1ccccc1)Cc1ccccc1)c1c(-c2ccccc2)[nH]c2ccccc12,x,x,x,12,75*
CCCCn1c(N)c(N(CCOC)C(=O)CSCc2ccc(C)cc2)c(=O)[nH]c1=O,1,-1,1,1,-16
O=C1NC[C@H](c2ccccc2)OC(=O)[C@@H](Cc2ccc(F)cc2)CC/C=C/C[C@@H]1CC(=O)N(CCO)Cc1ccccc1,-10,-1,0,18,44
CC(NS(=O)(=O)c1ccc(OCC(=O)Nc2cccc([N+](=O)[O-])c2)cc1)c1ccccc1 (stereo not drawn),-10,14,10,15,60*
CC(C)C(=O)Nc1nnc(S(=O)(=O)N2c3ccccc3CC2C)s1 (stereo not drawn),-3,0,0,3,-12
COc1ccccc1S(=O)(=O)Cc1ccc(C(=O)N2CCN(c3ccccc3)CC2)o1,-8,1,4,23,14
Clc1ccc2[nH]cc(-c3nnnn3-c3ccc4ccccc4c3)c2c1,-23,4,2,8,49*
CC(C)n1nccc1N(Cc1ccc(C#N)cc1)S(=O)(=O)c1ccccc1,-7,-2,-1,-1,9
CCCCC(=O)Nc1nc(C)c(C(C)=O)s1,5,0,0,0,14
O=C(C1=C[C@@H](c2csc3ccccc23)C[C@@H](OCCCCO)O1)N1CCN(Cc2ccc3c(c2)OCO3)CC1,-10,2,1,12,35
C[C@@H]1CNC(=O)c2c(C(=O)NCc3ccc(CNC(=O)OC(C)(C)C)cc3)ncn21,x,x,x,3,0
Cc1ccc(C)c(-c2cc(C(=O)NCc3cccs3)c3ccccc3n2)c1,-8,0,0,4,49*
O=[N+]([O-])c1cccc(N=NN(CCO)c2cccc([N+](=O)[O-])c2)c1,-10,0,5,8,51*
CC(C)NC(=O)NC(=O)COC(=O)c1c2c(nc3ccccc13)CCC2,-12,1,5,10,52*
COC(=O)[C@H](Cc1ccccc1)NC(=O)NC(C)CCc1ccccc1 (stereo partly drawn),-15,14,14,45*,13
COc1cc(C2C(C#N)=C(N)OC3=C2C(=O)CC(C)(C)C3)cc2c1OCO2 (stereo not drawn),-8,-1,0,-1,10
CC1=CC2=NC(=O)/C(=C/c3coc4ccc(Cl)cc4c3=O)C(=N)N2O1,-19,55*,34*,43*,27
O=C1CCCC2=C1C1c3ccccc3C(=O)N1c1ccc(C(=O)c3ccccc3)cc1N2 (stereo not drawn),-8,-2,1,12,49*

# Screening results: PubChem BioAssay, The Scripps Research Institute Molecular Screening Center
